According to ChEMBL document CHEMBL4033664, “Synthesis of benzoxazole derivatives as interleukin-6 antagonists” (Bioorg Med Chem, 2017):
Activity calls are given as the source filed them. No cut-off for these calls is given here.

Tests used:
[1] = target: Interleukin-6 (Homo sapiens) (UniProt P05231); assay: Inhibition of IL-6 signaling pathway in human HepG2 cells transfected with p-STAT3-Luc assessed as reduction in IL-6 induced STAT3 phosphorylation at 20 ug/ml preincubated for 1 hr followed by IL-6 induction measured after 10 mins by immunoblot analysis; type: cell-based
In short: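 HepG2 cells were grown in MEM to 80% confluence and serum-starved for 6 h. They were treated with compound for 1 h, then with IL-6 (20 ng/ml) for 10 min. Lysates were run on SDS-PAGE and immunoblotted with anti-phospho-STAT3. Scanned band intensity was expressed relative to the IL-6-only band, set at 100%.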

Th1 [2] = assay: Antiinflammatory activity in C57BL6 mouse CD4-positive T-effector Th1 cells assessed as suppression of anti-CD3/IL-12-induced IFNgamma levels at 10 uM preincubated for 3 to 4 days followed by anti-CD3 stimulation for 24 hrs by ELISA; type: functional, cell-based
In short: (§1)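 CD4+ T cells were isolated from C57BL6 mouse lymph node and spleen and primed with anti-CD3 (2 µg/ml) plus anti-CD28 (1 µg/ml) for 24 h. Compound (10 µM) was added with IL-12 (10 ng/ml) and anti-IL-4 (5 µg/ml), renewed every other day for 3-4 days, then cells were restimulated with anti-CD3 (1 µg/ml) for 24 h. Supernatant cytokine was measured by sandwich ELISA with peroxidase-streptavidin and OD read-out.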

[3] = Cytotoxicity against human HepG2 cells assessed as cell viability at 10 ug/ml after 48 hrs by MTT assay; type: cell-based; details: read-out: Activity
In short: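 HepG2 cells in MEM with 10% FBS were exposed to compound at 1, 3, 10, 30 or 100 µg/ml for 48 h, then given MTT for 3 h. Formazan was dissolved in DMSO and OD read at 570 nm. Triplicates from three independent experiments, mean ± SE.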

TH2 cell [4] = assay: Antiinflammatory activity in C57BL6 mouse CD4-positive T-effector TH2 cells assessed as suppression of IL-5 levels at 10 uM preincubated for 3 to 4 days followed by anti-CD3 stimulation for 24 hrs by ELISA; type: functional, cell-based
TH2 cell [5] = assay: Antiinflammatory activity in C57BL6 mouse CD4-positive T-effector TH2 cells assessed as suppression of IL-4 levels at 10 uM preincubated for 3 to 4 days followed by anti-CD3 stimulation for 24 hrs by ELISA; type: functional, cell-based
In short: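 Mouse C57BL6 lymph node and spleen CD4+ T cells were primed for 24 h with anti-CD3 (2 µg/ml) and anti-CD28 (1 µg/ml). Th2 polarization used IL-4 (10 ng/ml) and anti-IFN-γ (1 µg/ml) with compound at 10 µM, refreshed every other day for 3-4 days. Cells were restimulated with anti-CD3 (1 µg/ml) for 24 h, and supernatant IL-4 was measured by biotin/streptavidin-peroxidase sandwich ELISA.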

TH2 cell [6] = assay: Antiinflammatory activity in C57BL6 mouse CD4-positive T-effector TH2 cells assessed as suppression of IL-13 levels at 10 uM preincubated for 3 to 4 days followed by anti-CD3 stimulation for 24 hrs by ELISA; type: functional, cell-based
Th1 [7] = assay: Antiinflammatory activity in C57BL6 mouse CD4-positive T-effector Th1 cells assessed as suppression of anti-CD3/IL-12-induced IL-2 levels at 10 uM preincubated for 3 to 4 days followed by anti-CD3 stimulation for 24 hrs by ELISA; type: functional, cell-based; in short: as §1
Th17 = assay: Antiinflammatory activity in C57BL6 mouse CD4-positive T-effector Th17 cells assessed as suppression of IL-17 levels at 10 uM preincubated for 3 to 4 days followed by anti-CD3 stimulation for 24 hrs by ELISA; type: functional, cell-based
[8] = Proinflammatory activity in C57BL6 mouse CD4-positive T-effector Th1 cells assessed as increase in anti-CD3/IL-12-induced IFNgamma levels at 10 uM preincubated for 3 to 4 days followed by anti-CD3 stimulation for 24 hrs by ELISA; type: ADME, cell-based; details: th1, 24 h; in short: as §1
[9] = Proinflammatory activity in C57BL6 mouse CD4-positive T-effector Th1 cells assessed as increase in anti-CD3/IL-12-induced IL-2 levels at 10 uM preincubated for 3 to 4 days followed by anti-CD3 stimulation for 24 hrs by ELISA; type: ADME, cell-based; details: th1, 24 h; in short: as §1

Chain of Interleukin-6 (Homo sapiens) (P05231 whole entry): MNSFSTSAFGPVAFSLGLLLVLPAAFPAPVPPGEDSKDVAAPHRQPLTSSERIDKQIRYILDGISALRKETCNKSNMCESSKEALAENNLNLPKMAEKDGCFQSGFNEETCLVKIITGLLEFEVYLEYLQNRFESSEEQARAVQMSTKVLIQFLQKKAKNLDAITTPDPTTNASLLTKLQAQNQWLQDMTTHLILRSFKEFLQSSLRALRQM

With `CCc1ccc(Nc2nc3cc(NC(=O)c4ccc([N+](=O)[O-])cc4Cl)ccc3o2)cc1` as the compound, how does the inhibition [1] read?
Its inhibition is 20%.

With `CCCCCCCc1ccc(C(=O)Nc2ccc3oc(Nc4ccc(CC)cc4)nc3c2)cc1` as the compound, how does the inhibition [1] read?
Its inhibition is 57.2%.

For `CCc1ccc(Nc2nc3cc(NC(=O)c4cc([N+](=O)[O-])ccc4Cl)ccc3o2)cc1`, which inhibition [1] is on record?
The inhibition was 65.6%.

What does the source list for `CCc1ccc(Nc2nc3cc(N)ccc3o2)cc1`?
Activity (Th1 [2]): Active; inhibition [1]: 97.5%; viability at 48 h, 10 ug/ml [3]: 70.8%; Activity (TH2 cell [4]): Active; Activity (TH2 cell [5]): Active; Activity (TH2 cell [6]): Active; Activity (Th1 [7]): Active; Activity (Th17): Active

With `CCc1ccc(Nc2nc3cc(NC(=O)c4ccc(CC)cc4)ccc3o2)cc1` as the compound, how does the inhibition [1] read?
Its inhibition is 63.3%.

With `CCOc1ccccc1C(=O)Nc1ccc2oc(Nc3ccc(CC)cc3)nc2c1` as the compound, how does the inhibition [1] read?
Its inhibition is 58%.

For `CCc1ccc(Nc2nc3cc(NC(=O)c4ccccc4)ccc3o2)cc1`, which inhibition [1] is on record?
Its inhibition is 93.1%.

What about the viability at 48 h, 10 ug/ml [3] of the same compound?
The viability at 48 h, 10 ug/ml was 65.6%.

Which results are given for `CCc1ccc(Nc2nc3cc(NC(=O)c4cc(OC)c(OC)c(OC)c4)ccc3o2)cc1`?
inhibition [1]: 83.7%; viability at 48 h, 10 ug/ml [3]: 16.4%

What does the source list for `CCc1ccc(Nc2nc3cc(NC(=O)c4cccc(CCl)c4)ccc3o2)cc1`?
inhibition [1]: 91.7%; viability at 48 h, 10 ug/ml [3]: 41.1%

Which inhibition [1] does the source give for `CCc1ccc(Nc2nc3cc(NC(=O)c4ccc(Cl)c(Cl)c4)ccc3o2)cc1` here?
Its inhibition is 69.3%.

Which inhibition [1] does the source give for `CCc1ccc(Nc2nc3cc(NC(=O)c4cc(F)cc(C(F)(F)F)c4)ccc3o2)cc1` here?
Its inhibition is 50.2%.

For `CCc1ccc(Nc2nc3cc(NC(=O)c4ccc(C(C)(C)C)cc4)ccc3o2)cc1`, which inhibition [1] is on record?
The inhibition was 86.5%.

What about the viability at 48 h, 10 ug/ml [3] of the same compound?
Its viability at 48 h, 10 ug/ml is 59.8%.

With `CCc1ccc(Nc2nc3cc(NC(=O)Cc4ccccc4)ccc3o2)cc1` as the compound, how does the inhibition [1] read?
Its inhibition is 61.7%.

Which results are given for `CCc1ccc(Nc2nc3cc(NC(=O)c4ccccc4Nc4cccc(C(F)(F)F)c4)ccc3o2)cc1`?
inhibition [1]: 84.6%; viability at 48 h, 10 ug/ml [3]: 38.2%

For `CCc1ccc(Nc2nc3cc(NC(=O)c4ccc(OC)c(OC)c4)ccc3o2)cc1`, which inhibition [1] is on record?
Its inhibition is 26.2%.

For `CCc1ccc(Nc2nc3cc(NC(=O)c4ccc(Cl)cc4)ccc3o2)cc1`, which inhibition [1] is on record?
Its inhibition is 12.1%.

What about the Activity (TH2 cell [4]) of the same compound?
The Activity was “inactive”.

What about the Activity (TH2 cell [5]) of the same compound?
The Activity was “inactive”.

What about the Activity (TH2 cell [6]) of the same compound?
The Activity was “inactive”.

What about the Activity (Th17) of the same compound?
Its Activity is “inactive”.

And the Activity [8]?
The Activity was “Toxic”.

What about the Activity [9] of the same compound?
Its Activity is “Toxic”.
